In test [1] the target is T1, LIM domain kinase 2 (Homo sapiens, UniProt P53671). The test can be described thus: Inhibition of recombinant full length LIMK2 (330 to 632 residues) (unknown origin) expressed in HEK293T cells incubated for 2 hrs in presence of tracer K10 by NanoBRET assay. The format is cell-based.
Target sequence in this assay (P53671 whole entry, the tested form may be a part): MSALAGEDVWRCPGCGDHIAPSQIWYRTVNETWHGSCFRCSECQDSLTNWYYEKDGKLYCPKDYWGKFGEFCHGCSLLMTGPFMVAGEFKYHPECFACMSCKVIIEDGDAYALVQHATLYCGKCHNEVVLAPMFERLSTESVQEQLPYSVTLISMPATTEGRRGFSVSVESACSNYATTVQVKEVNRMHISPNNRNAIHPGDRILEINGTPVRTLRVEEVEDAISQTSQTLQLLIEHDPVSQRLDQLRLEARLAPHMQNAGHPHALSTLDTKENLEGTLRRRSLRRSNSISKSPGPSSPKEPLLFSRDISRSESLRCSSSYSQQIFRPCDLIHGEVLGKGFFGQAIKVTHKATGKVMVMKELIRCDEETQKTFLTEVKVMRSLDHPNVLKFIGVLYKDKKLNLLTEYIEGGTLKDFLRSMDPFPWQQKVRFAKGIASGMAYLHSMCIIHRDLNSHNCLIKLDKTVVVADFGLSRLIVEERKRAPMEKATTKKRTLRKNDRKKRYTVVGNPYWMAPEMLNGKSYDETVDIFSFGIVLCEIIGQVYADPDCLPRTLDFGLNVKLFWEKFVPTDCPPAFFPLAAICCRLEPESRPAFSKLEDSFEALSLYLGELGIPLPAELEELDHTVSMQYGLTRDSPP
Test [2] concerns the target T2, LIM domain kinase 1 (Homo sapiens, UniProt P53667). The test can be described thus: Binding affinity to recombinant LIMK1 (330 to 637 residues) (unknown origin) expressed in baculovirus infected insect cells assessed as change in melting temperature at 10 uM by differential scanning fluorimetry.
Target sequence in this assay (P53667 whole entry, looked up, the tested form may be a part): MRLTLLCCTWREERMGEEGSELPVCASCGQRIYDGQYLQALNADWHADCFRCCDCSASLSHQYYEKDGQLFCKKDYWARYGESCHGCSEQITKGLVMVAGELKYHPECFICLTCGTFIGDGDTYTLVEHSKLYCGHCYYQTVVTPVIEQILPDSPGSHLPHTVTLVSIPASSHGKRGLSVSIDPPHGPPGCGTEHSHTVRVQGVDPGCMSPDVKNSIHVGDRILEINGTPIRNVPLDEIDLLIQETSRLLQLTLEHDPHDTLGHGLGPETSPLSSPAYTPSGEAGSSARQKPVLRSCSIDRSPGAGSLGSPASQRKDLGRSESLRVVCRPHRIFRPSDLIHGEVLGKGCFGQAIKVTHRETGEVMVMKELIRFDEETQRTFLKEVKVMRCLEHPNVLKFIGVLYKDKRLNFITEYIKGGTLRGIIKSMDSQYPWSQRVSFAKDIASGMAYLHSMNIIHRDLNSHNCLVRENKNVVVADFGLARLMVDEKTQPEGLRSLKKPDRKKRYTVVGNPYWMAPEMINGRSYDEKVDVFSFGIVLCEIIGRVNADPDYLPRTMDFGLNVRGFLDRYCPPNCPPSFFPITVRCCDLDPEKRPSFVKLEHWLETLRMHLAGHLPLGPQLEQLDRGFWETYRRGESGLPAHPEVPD
The target in test [3] is T2, LIM domain kinase 1. Briefly: Inhibition of recombinant full length LIMK1 (330 to 637 residues) (unknown origin) expressed in HEK293T cells incubated for 2 hrs in presence of tracer K10 by NanoBRET assay. The format is cell-based.
Target sequence in this assay (P53667 whole entry, the tested form may be a part): as the sequence (P53667 whole entry, looked up, the tested form may be a part) above
The target of test [4] is T1, LIM domain kinase 2. Briefly: Binding affinity to recombinant LIMK2 (330 to 632 residues) (unknown origin) expressed in baculovirus infected insect cells assessed as change in melting temperature at 10 uM by differential scanning fluorimetry.
Target sequence in this assay (P53671 whole entry, looked up, the tested form may be a part): as the sequence (P53671 whole entry, the tested form may be a part) above
For test [5], the system named is N1E-115. The test can be described thus: Inhibition of neurite outgrowth in BMP7 stimulated mouse N1E-115 cells transfected with siFMR1 preincubated for 12 hrs followed by BMP7 stimulation for 24 hrs. The format is functional, cell-based. The conditions noted are these: dose 0.05-5 µM, time 36.0 hrs, DDE = dose-dependent effect. In outline: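 At 60 h, the medium was switched to 0.2% FBS containing inhibitor (0.05, 0.5 or 5 μM; DMSO stock) or DMSO for 12 h, then 10 ng/mL BMP7 was added for 24 h. The percentage of cells with neurites longer than one cell body was counted by microscopy, ≥100 cells per condition; mean + SD, N = 4.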

As to `O=C(c1ccc(S(=O)(=O)Nc2ccccc2)cc1)N(CCc1ccccc1)Cc1ccccc1`, the concentration for half-maximal inhibition (IC50) in test [1] stood at 92 nM; in test [3], 251 nM. For the same compound, the ΔTm in test [2] is 8.6 °C.

With `CN(Cc1ccccc1)C(=O)c1ccc(S(=O)(=O)Nc2cccc(Cl)c2)cc1`, the ΔTm in test [2] was 0.9 °C.

In the case of `CN(CCc1ccccc1)C(=O)c1ccc(S(=O)(=O)Nc2ccccc2)cc1`, the figures for the ΔTm in test [4] and in test [2] were 3.2 °C and 1.3 °C, respectively.

As for `CCCCN(Cc1ccccc1)C(=O)c1ccc(S(=O)(=O)Nc2ccccc2)cc1`, the inhibition entry in test [5] is “Dde”.

On to `CC(C)C(=O)Nc1ncc(C(=O)NCCN(Cc2ccccc2)C(=O)c2ccc(S(=O)(=O)Nc3ccccc3)cc2)s1`, for which the inhibition entry in test [5] was “Dde”.

Consider `O=C(c1ccc(S(=O)(=O)Nc2ccccc2)cc1)N(CCc1cn(Cc2ccccc2)nn1)Cc1ccccc1`, for which the values for the shift in melting temperature (ΔTm) in test [4] and in test [2] were 12.3 °C and 6.8 °C, respectively. Also, the IC50 in test [1] is 121 nM; in test [3] it was 472 nM.

Consider `CC(C)C(=O)Nc1ncc(-c2cc(C(F)F)nn2-c2c(Cl)cccc2Cl)s1`, for which, in test [5], the inhibition result was “Dde”.

With `CN(Cc1ccccc1)C(=O)c1ccc(S(=O)(=O)Nc2ccccc2)cc1`, the ΔTm in test [2] was 4.5 °C.

Consider `CN(Cc1ccccc1)C(=O)c1ccc(S(=O)(=O)NCCc2ccccc2)cc1`, for which the ΔTm in test [4] came out at 0.1 °C; in test [2] it was 0.9 °C.
